Reference: ChEMBL document CHEMBL4699573, “Design, Synthesis, and Pharmacological Evaluation of Analogues Derived from the PLEV Tetrapeptide as Protein-Protein Interaction Modulators of Voltage-Gated Sodium Channel 1.6” (J Med Chem, 2020)
Active and inactive are the calls of the source. The rule behind the calls is not given here. Starred links: 1 amine or outer side, 2 acyl side, 3 side chain; linkers in the order of their positions; H or OH if unused. Residues, ends and D or L forms follow the SMILES beside them. *: point of attachment. Adamantane1carbonyl = O=C(C12CC3CC(CC(C3)C1)C2)*; Benzenesulfonyl(4-F) = O=S(=O)(c1ccc(F)cc1)*; NH(1-Adamantyl) = C1C2CC3CC1CC(N*)(C2)C3; Fmoc = O=C(OCC1c2ccccc2-c2ccccc21)*; Piperazinyl(4-Me) = CN1CCN(*)CC1; Morpholide = C1CN(*)CCO1; Cbz = O=C(OCc1ccccc1)*; NHcHex = C1CCC(N*)CC1; CO = O=C([*:1])[*:2]; Bz = O=C(c1ccccc1)*; X2 = C1O[C@@H]1CO*; OtBu = CC(C)(C)O*; OPr = CCCO*; X1 = C#CCO*

Columns and labels:
HEK293 [1] = assay: Modulation of recombinant human FGF141b (1 to 252 residues)-recombinant human Nav1.6 C-terminal tail (1763 to 1976 residues) protein-protein interaction expressed in HEK293 cells assessed as relative luminescence value at 50 uM measured at 2 mins interval for 20 mins by split-luciferase complementation assay relative to control; format: cell-based; details: time min 2-20
Method in brief: (§1)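 Double-stable HEK293 line expressing CLuc-FGF14 and CD4-Nav1.6-C-tail-NLuc, kept on G418 and puromycin. Cells seeded for 24 h, then given compound for 1 h in serum-free, phenol red-free DMEM/F12 with a final 0.5% DMSO: 50 μM for screening, 0.25–100 μM over eight concentrations for dose-response; n = 4. D-luciferin added and read every 2 min for 20 min at 37 °C. Peak luminescence expressed as percent of per-plate DMSO mean (n = 32). IC50 from four-parameter nonlinear fit. At least 3 experiments.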

HEK293 [2] = assay: Modulation of recombinant human FGF141b (1 to 252 residues)-recombinant human Nav1.6 C-terminal tail (1763 to 1976 residues) protein-protein interaction expressed in HEK293 cells measured at 2 mins interval for 20 mins by split-luciferase complementation assay relative to control; format: cell-based; details: filed as modulator, time min 2-20; method in brief: as §1
[3] = molecular target: T1, Fibroblast growth factor 14 (Homo sapiens, UniProt Q92915); assay: Binding affinity to human recombinant FGF14 expressed in Escherichia coli BL21 assessed as dissociation constant by SPR analysis
T1 sequence (Q92915 whole entry): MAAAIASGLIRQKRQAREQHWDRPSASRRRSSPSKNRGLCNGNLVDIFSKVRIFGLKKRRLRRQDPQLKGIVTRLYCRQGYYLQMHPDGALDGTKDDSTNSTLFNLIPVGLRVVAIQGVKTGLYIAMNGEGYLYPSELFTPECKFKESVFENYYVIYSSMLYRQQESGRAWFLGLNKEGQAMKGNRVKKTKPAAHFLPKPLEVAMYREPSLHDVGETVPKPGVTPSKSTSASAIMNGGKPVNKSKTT
Method in brief: (§2)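 Biacore T100 runs with FGF14 (17,896 RU) or Nav1.6 C-tail (6,800 RU) amine-coupled on CM5 at pH 5.5. Compounds at 0.195–200 μM in PBS, 0.005% Tween-20, 2% DMSO; 50 μL/min at 25 °C. 120 s association, 150 s dissociation, DMSO calibration, blank subtraction. Rates from a Langmuir 1:1 fit; KD averages the kinetic and steady-state values. At least duplicate experiments.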

[4] = molecular target: T2, Sodium channel protein type 8 subunit alpha (Homo sapiens, UniProt Q9UQD0); assay: Binding affinity to human recombinant Nav1.6 C-terminal domain expressed in Escherichia coli BL21 assessed as association rate constant by SPR analysis; details: filed as modulator; method in brief: as §2
Target sequence in this assay (Q9UQD0 whole entry, looked up, the tested form may be a part): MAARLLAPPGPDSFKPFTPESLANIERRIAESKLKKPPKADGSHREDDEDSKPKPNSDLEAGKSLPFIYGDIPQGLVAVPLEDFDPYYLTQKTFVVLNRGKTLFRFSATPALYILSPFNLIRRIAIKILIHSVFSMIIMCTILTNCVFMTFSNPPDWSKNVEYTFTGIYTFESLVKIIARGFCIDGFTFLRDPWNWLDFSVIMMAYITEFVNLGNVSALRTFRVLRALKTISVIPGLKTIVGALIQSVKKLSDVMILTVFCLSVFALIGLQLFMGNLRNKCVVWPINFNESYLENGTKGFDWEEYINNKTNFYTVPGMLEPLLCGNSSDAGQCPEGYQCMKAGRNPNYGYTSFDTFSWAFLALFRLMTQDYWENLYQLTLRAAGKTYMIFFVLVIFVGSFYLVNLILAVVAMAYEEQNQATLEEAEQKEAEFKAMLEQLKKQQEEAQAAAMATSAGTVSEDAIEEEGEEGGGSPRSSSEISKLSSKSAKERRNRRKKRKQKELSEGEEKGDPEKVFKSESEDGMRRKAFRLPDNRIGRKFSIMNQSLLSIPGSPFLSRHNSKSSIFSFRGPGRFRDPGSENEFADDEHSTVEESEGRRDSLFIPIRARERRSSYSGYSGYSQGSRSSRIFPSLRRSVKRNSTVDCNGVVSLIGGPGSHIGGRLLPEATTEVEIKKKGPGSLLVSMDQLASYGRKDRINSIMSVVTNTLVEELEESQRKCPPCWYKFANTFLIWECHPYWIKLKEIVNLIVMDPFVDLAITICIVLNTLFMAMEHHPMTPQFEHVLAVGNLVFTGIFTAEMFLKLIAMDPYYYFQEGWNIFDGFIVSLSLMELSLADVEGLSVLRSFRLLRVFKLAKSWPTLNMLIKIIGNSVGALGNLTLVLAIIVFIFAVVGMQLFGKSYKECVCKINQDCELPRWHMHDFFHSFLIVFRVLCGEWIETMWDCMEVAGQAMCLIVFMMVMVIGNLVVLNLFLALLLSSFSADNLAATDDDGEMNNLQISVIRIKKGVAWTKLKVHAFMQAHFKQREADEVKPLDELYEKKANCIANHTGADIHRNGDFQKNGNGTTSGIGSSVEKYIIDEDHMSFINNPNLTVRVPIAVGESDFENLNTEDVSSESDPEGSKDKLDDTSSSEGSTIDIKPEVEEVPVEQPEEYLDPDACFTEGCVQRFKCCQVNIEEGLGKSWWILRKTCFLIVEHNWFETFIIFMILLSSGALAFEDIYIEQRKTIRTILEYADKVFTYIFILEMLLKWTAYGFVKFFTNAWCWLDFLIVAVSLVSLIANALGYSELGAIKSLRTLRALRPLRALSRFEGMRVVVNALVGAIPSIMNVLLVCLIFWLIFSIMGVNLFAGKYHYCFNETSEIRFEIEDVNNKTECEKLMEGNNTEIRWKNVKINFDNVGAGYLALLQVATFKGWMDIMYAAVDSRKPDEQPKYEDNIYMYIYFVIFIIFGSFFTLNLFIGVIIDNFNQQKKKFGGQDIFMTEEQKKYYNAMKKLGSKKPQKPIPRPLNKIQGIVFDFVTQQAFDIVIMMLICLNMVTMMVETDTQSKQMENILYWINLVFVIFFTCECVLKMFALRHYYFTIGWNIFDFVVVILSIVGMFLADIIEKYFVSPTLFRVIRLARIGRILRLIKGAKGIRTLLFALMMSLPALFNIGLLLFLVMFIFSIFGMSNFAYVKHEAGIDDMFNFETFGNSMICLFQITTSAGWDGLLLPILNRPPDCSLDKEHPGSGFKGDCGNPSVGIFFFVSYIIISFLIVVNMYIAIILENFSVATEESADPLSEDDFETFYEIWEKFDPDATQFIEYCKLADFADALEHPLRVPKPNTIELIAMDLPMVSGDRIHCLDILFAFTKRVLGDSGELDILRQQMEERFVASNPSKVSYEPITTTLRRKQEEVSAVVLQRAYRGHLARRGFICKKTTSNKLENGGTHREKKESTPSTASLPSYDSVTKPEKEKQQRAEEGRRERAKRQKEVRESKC

HEK293 [5] = assay: Cytotoxicity against HEK293 cells assessed as reduction in cell viability measured after 18 hrs by celltiter-blue assay; details: human, hek293, 18 h
[6] = molecular target: T3, Fibroblast growth factor 14 (Homo sapiens) (UniProt Q92915); assay: Binding affinity to human recombinant FGF14 expressed in Escherichia coli BL21 assessed as assessed as induction of protein denaturation by measuring change in melting temperature at 50 uM by fluorescent dye based thermal shift assay; details: filed as modulator
T3 sequence (whole entry): T1 sequence (Q92915 whole entry)

[7] = Modulation of recombinant human FGF141b (1 to 252 residues)-recombinant human Nav1.6 C-terminal tail (1763 to 1976 residues) protein-protein interaction expressed in HEK293 cells measured at 2 mins interval for 20 mins by split-luciferase complementation assay; format: cell-based; method in brief: as §1
[8] = molecular target: T3, Fibroblast growth factor 14 (Homo sapiens); assay: Binding affinity to human recombinant FGF14 expressed in Escherichia coli BL21 assessed as association rate constant by SPR analysis; details: filed as modulator; method in brief: as §2
HEK293 [9] = assay: Inhibition of full-length Photinus pyralis luciferase transfected in HEK293 cells at 25 uM incubated for 1 hrs by split-luciferase complementation assay; format: cell-based
Method in brief: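 HEK293 cells transfected with full-length Photinus pyralis luciferase, then treated 1 h with 25 μM compound (n = 4) or 0.5% DMSO (n = 32). Luminescence read after D-luciferin addition, as in the LCA, normalized to per-plate DMSO controls. One-way ANOVA with Dunnett's test.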

[10] = molecular target: T2, Sodium channel protein type 8 subunit alpha; assay: Binding affinity to human recombinant Nav1.6 C-terminal domain expressed in Escherichia coli BL21 assessed as assessed as induction of protein denaturation by measuring change in melting temperature at 10 uM by fluorescent dye based thermal shift assay; details: filed as modulator, dose 50.0 µM
Target sequence in this assay (Q9UQD0 whole entry, looked up, the tested form may be a part): as above

[11] = molecular target: T2, Sodium channel protein type 8 subunit alpha; assay: Binding affinity to human recombinant Nav1.6 C-terminal domain expressed in Escherichia coli BL21 assessed as dissociation constant by SPR analysis; method in brief: as §2
Target sequence in this assay (Q9UQD0 whole entry, the tested form may be a part): as the sequence (Q9UQD0 whole entry, looked up, the tested form may be a part) above

[12] = molecular target: T2, Sodium channel protein type 8 subunit alpha; assay: Binding affinity to human recombinant Nav1.6 C-terminal domain expressed in Escherichia coli BL21 assessed as dissociation rate constant by SPR analysis; details: filed as modulator; method in brief: as §2
Target sequence in this assay (Q9UQD0 whole entry, looked up, the tested form may be a part): as above

[13] = molecular target: T3, Fibroblast growth factor 14 (Homo sapiens); assay: Binding affinity to human recombinant FGF14 expressed in Escherichia coli BL21 assessed as dissociation rate constant by SPR analysis; details: filed as modulator; method in brief: as §2

`CC(C)C[C@H](NC(=O)[C@@H]1CCCN1C(=O)OCc1ccccc1)C(=O)N[C@@H](CCC(=O)OC(C)(C)C)C(=O)N[C@H](C(=O)N1CCOCC1)C(C)C` (Cbz-PLE(OtBu)V-Morpholide) gave an Activity (HEK293 [1]) of 72%.
`COC(=O)[C@@H](NC(=O)[C@H](CCC(=O)OC(C)(C)C)NC(=O)[C@H](CC(C)C)NC(=O)[C@@H]1CCCN1C(=O)OCC1c2ccccc2-c2ccccc21)C(C)C` (Fmoc-PLE(OtBu)V-OMe) showed an Activity (HEK293 [1]) of 76.9%.
In the case of `CC(C)C[C@H](NC(=O)[C@@H]1CCCN1C(=O)NC12CC3CC(CC(C3)C1)C2)C(=O)N[C@@H](CCC(=O)OC(C)(C)C)C(=O)N[C@H](C(N)=O)C(C)C` ({NH(1-Adamantyl)-CO}-PLE(OtBu)V-NH2), the Activity (HEK293 [1]) is reported as 83.5%.
With `C#CCOC(=O)[C@@H](NC(=O)[C@H](CCC(=O)OC(C)(C)C)NC(=O)[C@H](CC(C)C)NC(=O)[C@@H]1CCCN1C(=O)C12CC3CC(CC(C3)C1)C2)C(C)C` (Adamantane1carbonyl-PLE(OtBu)V-X1) the Efficacy (HEK293 [2]) was 96.6%, the Kd [3] was 14.7 µM and the K [4] was 1.26 10^5/M/s. For the same compound, the Activity (HEK293 [5]) was “Non-Toxic”, the ΔTm [6] was -1.85 °C and the IC50 [7] was 13.8 µM. For the same compound, the K [8] was 2.58 10^4/M/s, the Activity (HEK293 [1]; filed as modulator) was 5.1% and the inhibition (HEK293 [9]) was “inactive”. For the same compound, the ΔTm [10] was -0.15 °C, the Kd [11] was > 200 µM and the K [12] was 1.45 10^-3/s.
Work on `CC(C)C[C@H](NC(=O)[C@@H]1CCCN1C(=O)OCc1ccccc1)C(=O)N[C@@H](CCC(=O)OC(C)(C)C)C(=O)N[C@H](C(N)=O)C(C)C` (Cbz-PLE(OtBu)V-NH2) yielded an Activity (HEK293 [1]) of 112%.
For `CC(C)C[C@H](NC(=O)[C@@H]1CCCN1C(=O)c1ccccc1)C(=O)N[C@@H](CCC(=O)OC(C)(C)C)C(=O)N[C@H](C(N)=O)C(C)C` (Bz-PLE(OtBu)V-NH2), the Activity (HEK293 [1]) was 105%.
In the case of `CC(C)C[C@H](NC(=O)[C@@H]1CCCN1C(=O)C12CC3CC(CC(C3)C1)C2)C(=O)N[C@@H](CCC(=O)OC(C)(C)C)C(=O)N[C@H](C(=O)OC[C@@H]1CO1)C(C)C` (Adamantane1carbonyl-PLE(OtBu)V-X2), the Efficacy (HEK293 [2]) is reported as 91.4%, the Activity (HEK293 [5]) is reported as “Non-Toxic” and the IC50 [7] is reported as 25.1 µM. For the same compound, the Activity (HEK293 [1]; filed as modulator) was 13.1% and the inhibition (HEK293 [9]) was “inactive”.
For `CCCOC(=O)[C@@H](NC(=O)[C@H](CCC(=O)OC(C)(C)C)NC(=O)[C@H](CC(C)C)NC(=O)[C@@H]1CCCN1C(=O)C12CC3CC(CC(C3)C1)C2)C(C)C` (Adamantane1carbonyl-PLE(OtBu)V-OPr), the Efficacy (HEK293 [2]) was 83.3%, the Kd [3] was 11.4 µM and the K [4] was 3.4 10^2/M/s. For the same compound, the IC50 [7] was 22.5 µM, the K [8] was 2.89 10^2/M/s and the Kd [11] was 90.1 µM. For the same compound, the K [12] was 4.92 10^-2/s and the K [13] was 2.04 10^-2/s.
Work on `CC(C)C[C@H](NC(=O)[C@@H]1CCCN1C(=O)OCc1ccccc1)C(=O)N[C@@H](CCC(=O)OC(C)(C)C)C(=O)N[C@H](C(=O)NC12CC3CC(CC(C3)C1)C2)C(C)C` (Cbz-PLE(OtBu)V-{NH(1-Adamantyl)}) yielded an Activity (HEK293 [1]) of 81.5%.
With `CC(C)C[C@H](NC(=O)[C@@H]1CCCN1C(=O)OCc1ccccc1)C(=O)N[C@@H](CCC(=O)OC(C)(C)C)C(=O)N[C@H](C(=O)N1CCN(C)CC1)C(C)C` (Cbz-PLE(OtBu)V-{Piperazinyl(4-Me)}) the Activity (HEK293 [1]) was 54.2%.
Work on `CC(C)C[C@H](NC(=O)[C@@H]1CCCN1C(=O)OCc1ccccc1)C(=O)N[C@@H](CCC(=O)OC(C)(C)C)C(=O)N[C@H](C(=O)NC1CCCCC1)C(C)C` (Cbz-PLE(OtBu)V-NHcHex) yielded an Activity (HEK293 [1]) of 117%.
For `CC(C)C[C@H](NC(=O)[C@@H]1CCCN1S(=O)(=O)c1ccc(F)cc1)C(=O)N[C@@H](CCC(=O)OC(C)(C)C)C(=O)N[C@H](C(N)=O)C(C)C` ({Benzenesulfonyl(4-F)}-PLE(OtBu)V-NH2), the Activity (HEK293 [1]) was 86.4%.
For `CC(C)C[C@H](NC(=O)[C@@H]1CCCN1C(=O)C12CC3CC(CC(C3)C1)C2)C(=O)N[C@@H](CCC(=O)OC(C)(C)C)C(=O)N[C@H](C(N)=O)C(C)C` (Adamantane1carbonyl-PLE(OtBu)V-NH2), the Efficacy (HEK293 [2]) was 82.1%, the Activity (HEK293 [5]) was “Non-Toxic” and the IC50 [7] was 49 µM. For the same compound, the Activity (HEK293 [1]) was 68.7% and the inhibition (HEK293 [9]) was “inactive”.
